From ChEMBL document CHEMBL3994624, “Antimalarial Pyrido[1,2-a]benzimidazoles: Lead Optimization, Parasite Life Cycle Stage Profile, Mechanistic Evaluation, Killing Kinetics, and in Vivo Oral Efficacy in a Mouse Model” (J Med Chem, 2017)
In brackets after ≈: the same amount, converted by molar mass. Activity calls are given as the source filed them. The calls are words filed in the database; no cut-off is given here.

How the values were obtained:
[1] = system: Plasmodium falciparum; assay: Anti-plasmodial activity against chloroquine-sensitive Plasmodium falciparum NF54 late 4/5 stage gametocytes assessed as reduction in ATP levels after 24 hrs by BacTiter-Glo reagent based bioluminescence assay; type: functional; details: NF54, 24 h
[2] = Selectivity index, ratio of IC50 for CHO cells to IC50 for chloroquine-sensitive Plasmodium falciparum NF54; type: toxicity; details: hamster, read-out: Ratio IC50
How it was run: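 Selectivity index = IC50 CHO / IC50 PfNF54.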

[3] = system: Plasmodium berghei; assay: Antimalarial activity against GFP-fused Plasmodium berghei ANKA infected in mouse assessed as reduction in parasitemia at 50 mg/kg, po administered once daily for 4 days by flow cytometry relative to control; type: functional; design: scale not given: the % may be the effect or the level left
How it was run: (§1)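 P. berghei-infected mice, 3 per group. Compound formulated in 90/10 Tween80/ethanol (v/v), diluted 10-fold with water, given orally once daily at 4, 24, 48 and 72 h post-infection. Outcomes: % parasitemia reduction versus untreated control, mean survival days, and cured/infected. Mice with <40% reduction euthanized on day 4.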

[4] = system: Plasmodium falciparum; assay: Ratio of IC50 for chloroquine-sensitive Plasmodium falciparum NF54 early 2/3 stage gametocytes to IC50 for chloroquine-sensitive Plasmodium falciparum NF54 late 4/5 stage gametocytes; type: functional
How it was run: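 Early (stage II/III) and late (stage IV/V) gametocytes tested in parallel luciferase reporter assays; stage preference = EG IC50/LG IC50.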

[5] = Metabolic stability in human liver microsomes assessed as compound remaining at 1 uM in presence of NADPH after 30 mins by LC-MS/MS analysis; type: ADME, microsome; details: read-out: Stability
How it was run: (§2)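 Mouse and human liver microsomes; % compound remaining after 30 min.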

[6] = Kinetic solubility of the compound in FaSSIF at pH 6.5 after 2 hrs by shake flask method; type: physicochemical; details: read-out: Kinetic_solubility
[7] = system: Huh-7; assay: Cytotoxicity against human HuH7 cells at 1 to 10 uM after 48 hrs by Alamarblue assay; type: cell-based; details: huh-7, 48 h
[8] = system: Plasmodium falciparum; assay: Anti-plasmodial activity against multidrug resistant Plasmodium falciparum K1 by [3H]-hypoxanthine incorporation assay; type: functional
How it was run: (§3)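 P. falciparum asexual blood-stage growth inhibition by [3H]hypoxanthine incorporation; chloroquine and artesunate run as reference drugs in every experiment; IC50 given as mean of ≥2 independent experiments.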

[9] = system: Plasmodium falciparum; assay: Anti-plasmodial activity against chloroquine-sensitive Plasmodium falciparum NF54 by [3H]-hypoxanthine incorporation assay; type: functional; how it was run: as §3
[10] = system: Plasmodium berghei; assay: Antimalarial activity against GFP-fused Plasmodium berghei ANKA infected in mouse assessed as mouse mean survival days at 50 mg/kg, po administered once daily for 4 days; type: functional
How it was run: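 P. berghei-infected mice (n=3 per dose) dosed orally once daily on 4 consecutive days at 4, 24, 48 and 72 h after infection; compound in 90/10 Tween80/ethanol (v/v) diluted 10-fold with water. Read-outs were % parasitemia reduction, mean survival time in days and cure; mice with <40% parasitemia reduction euthanized on day 4.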

[11] = system: Plasmodium falciparum; assay: Ratio of IC50 for chloroquine-sensitive Plasmodium falciparum NF54 after 24 hrs to IC50 for chloroquine-sensitive Plasmodium falciparum NF54 after 72 hrs; type: functional
[12] = Metabolic stability in Balb/c mouse liver microsomes assessed as compound remaining at 1 uM in presence of NADPH after 30 mins by LC-MS/MS analysis; type: ADME, microsome; details: read-out: Stability; how it was run: as §2
[13] = system: CHO; assay: Cytotoxicity against CHO cells after by MTT assay; type: cell-based; details: Cricetulus griseus
[14] = system: Plasmodium berghei; assay: Antimalarial activity against GFP-fused Plasmodium berghei ANKA liver stage infected in HuH7 cells pretreated for 1 hr followed by parasite infection at 1 uM after 48 hrs by luciferase reporter gene assay; type: functional, cell-based
[15] = system: Plasmodium berghei; assay: Antimalarial activity against GFP-fused Plasmodium berghei ANKA liver stage infected in HuH7 cells pretreated for 1 hr followed by parasite infection after 48 hrs by luciferase reporter gene assay; type: functional, cell-based; details: Huh-7
[16] = system: Ferriprotoporphyrin IX; assay: Inhibition of beta hematin formation in water/NP40/DMSO solution after 5 hrs
[17] = system: Plasmodium falciparum; assay: Anti-plasmodial activity against chloroquine-sensitive Plasmodium falciparum NF54 late 4/5 stage gametocytes after 48 hrs by luciferin-luciferase reaction based bioluminescence assay; type: functional; details: NF54, 48 h
[18] = system: Plasmodium berghei; assay: Antimalarial activity against GFP-fused Plasmodium berghei ANKA infected in mouse assessed as protection against parasitemia at 50 mg/kg, po administered once daily for 4 days measured 30 days post infection by light microscopy; type: functional, organism-based; how it was run: as §1

| Structure (SMILES) | IC50 [1] | selectivity ratio [2] | Activity [3] | Ratio IC50 [4] | remaining at 0.5 h, 1 µM [5] | solubility kinetic at 2 h [6] | Activity [7] | IC50 [8] | IC50 [9] | MSD [10] | Ratio IC50 [11] | remaining at 0.5 h, 1 µM [12] | IC50 [13] | Activity [14] | IC50 [15] | IC50 [16] | IC50 [17] | Activity [18] |
| --- | --- | --- | --- | --- | --- | --- | --- | --- | --- | --- | --- | --- | --- | --- | --- | --- | --- | --- |
| CCNCCNc1cc(-c2cccc(F)c2)c(C#N)c2nc3ccccc3n12 | 3630 nM | 13 | 61% | 1.2 | 89% | 25 µM (≈ 9.34 µg/mL) | Non-Toxic | 1000 nM | 380 nM | 24 days | <1.5 | 100% | 5180 nM | – | – | – | – | – |
| CCNCCNc1c(C)c(-c2ccc(C(F)(F)F)cc2)c(C#N)c2nc3ccccc3n12 | 2570 nM | – | – | 0.8 | 85% | < 5 µM | Non-Toxic | – | 1280 nM | – | – | 80% | – | Active | 2850 nM | – | – | – |
| O=C1C(O)=C([C@H]2CC[C@H](c3ccc(Cl)cc3)CC2)C(=O)c2ccccc21 [ATOVAQUONE] | – | – | – | – | – | – | – | – | – | – | – | – | – | – | 1 nM | – | – | – |
| CCN(CC)CCCC(C)Nc1cc(-c2ccc(C(F)(F)F)cc2)c(C#N)c2nc3ccccc3n12 (stereo not given) | 3020 nM | 4 | – | 0.7 | 53% | 85 µM (≈ 42 µg/mL) | Non-Toxic | 400 nM | 690 nM | – | <1.5 | 32% | 2910 nM | – | – | – | – | – |
| N#Cc1c(-c2ccc(C(F)(F)F)cc2)cc(NC2CCNCC2)n2c1nc1ccccc12 | 1160 nM | 46 | – | 1.6 | 99% | – | Non-Toxic | 820 nM | 360 nM | – | – | 65% | 16500 nM | Active | 3310 nM | – | – | – |
| CN1CCC(Nc2cc(-c3ccc(C(F)(F)F)cc3)c(C#N)c3nc4ccccc4n23)CC1 | – | 14 | – | – | 75% | < 5 µM | – | 1000 nM | 440 nM | – | <1.5 | 63% | 5980 nM | – | – | – | – | – |
| N#Cc1c(-c2ccc(C(F)(F)F)cc2)cc(NCCn2ccnc2)n2c1nc1ccccc12 | 1020 nM | 27 | – | 1.1 | – | – | Non-Toxic | 790 nM | 390 nM | – | 1.5 - 2 | – | 10500 nM | – | – | < 45000 nM | – | – |
| COc1cc(NC(C)CCCN)c2ncccc2c1 (stereo not given) [PRIMAQUINE] | – | – | – | – | – | – | – | – | – | – | – | – | – | – | 8420 nM | – | – | – |
| CCNCCNc1cc(-c2ccc(F)cc2)c(C#N)c2nc3ccccc3n12 | 1770 nM | 35 | – | 2.1 | – | – | Non-Toxic | 540 nM | 330 nM | – | – | – | 11500 nM | – | – | – | – | – |
| CCNCCNc1cc(-c2cccc(C(F)(F)F)c2)c(C#N)c2nc3ccccc3n12 | 490 nM | 28 | – | 1.6 | – | – | Non-Toxic | 340 nM | 210 nM | – | – | – | 5920 nM | – | – | – | – | – |
| CCNCCNc1cc(C2CCCCC2)c(C#N)c2nc3ccccc3n12 | 460 nM | 7 | – | 3.3 | – | 10 µM (≈ 3.61 µg/mL) | Non-Toxic | 670 nM | 470 nM | – | – | 42% | 3190 nM | – | – | – | – | – |
| CCc1nc(N)nc(N)c1-c1ccc(Cl)cc1 [PYRIMETHAMINE] | – | – | – | – | – | – | – | – | – | – | 6 | – | – | – | – | – | – | – |
| N#Cc1c(-c2ccc(C(F)(F)F)cc2)cc(NCCN2CCC(O)C2)n2c1nc1ccccc12 (stereo not given) | – | 153 | – | – | – | < 5 µM | – | 30 nM | 40 nM | – | 18 | 51% | 6120 nM | – | – | – | – | – |
| CCNCCNc1cc(-c2ccc(C(F)(F)F)cc2)c(C#N)c2nc3cc(Cl)ccc3n12 | – | 362 | – | 1.1 | 87% | – | Non-Toxic | 30 nM | 30 nM | – | 1.5 - 2 | 75% | 8710 nM | – | – | < 45000 nM | 820 nM | – |
| CCNCCNc1cc(-c2ccc(C(F)(F)F)cc2)c(C#N)c2nc3cccc(Cl)c3n12 | – | 5 | 85% | – | 89% | 10 µM (≈ 4.58 µg/mL) | – | 260 nM | 140 nM | 7 days | – | 93% | 1630 nM | – | – | – | – | inactive |
| CCNCCNc1cc(-c2ccc(C(F)(F)F)cc2)c(C#N)c2nc3ccccc3n12 | – | 13 | – | 2.4 | 84% | < 5 µM | Non-Toxic | – | – | – | <1.5 | 97% | 1560 nM | – | – | < 45000 nM | 620 nM | – |
